The values below come from ChEMBL document CHEMBL1275434, “In vitro evaluation of CBR-2092, a novel rifamycin-quinolone hybrid antibiotic: studies of the mode of action in Staphylococcus aureus” (Antimicrob Agents Chemother, 2008).

SMILES strings stand for the structures. In brackets after ≈: the same amount, converted by molar mass.

Assay [1] deals with Staphylococcus aureus. The assay can be described thus: Antimicrobial activity against Staphylococcus aureus CB812 harboring rpo B H481Y and gyrA S84L mutant genes by broth microdilution method. It counts as functional. The method, boiled down:
(§1)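 CLSI broth microdilution MIC in cation-adjusted Mueller-Hinton (MHII) broth supplemented with 0.002% (vol/vol) polysorbate 80, included to limit compound loss to plastic surfaces.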

The test system of assay [2] is Staphylococcus aureus. The assay can be described thus: Antimicrobial activity against Staphylococcus aureus CB815 harboring rpoB H481Y, gyrA S84L and parC S80F mutant genes by broth microdilution method. Background: In broth dilution the organism is exposed to a series of concentrations in liquid medium.
The test system of assay [3] is DNA gyrase subunit A (Staphylococcus aureus), P20831 [S84L]. The assay can be described thus: Activity at Staphylococcus aureus wild-type GyrA S84L mutant.
The subject of assay [4] is Staphylococcus aureus. Description: Activity at Staphylococcus aureus DNA topoisomerase 4 subunit ParC S80F mutant.
The test system of assay [5] is Staphylococcus aureus. Description: Antimicrobial activity against Staphylococcus aureus CB814 harboring fluoroquinolone-resistant gyrA S84L and parC S80F mutant genes by broth microdilution method. It counts as functional. The procedure, abridged: as §1
Assay [6] deals with Staphylococcus aureus. The assay can be described thus: Activity at Staphylococcus aureus wild-type GyrA. The method, boiled down:
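Recombinant S. aureus gyrase (wild-type GyrA with His-tagged GyrB; 250 U per μg). SDS/proteinase K stop. Gel quantitation of linear cleavage product gave CC50, the mean of two or more assays.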

In assay [7] the test system is Staphylococcus aureus. The assay can be described thus: Antimicrobial activity against Staphylococcus aureus CB811 harboring quinolone-resistant gyrA S84L mutant gene by broth microdilution method. It counts as functional. The procedure, abridged: as §1
For assay [8], the system named is Staphylococcus aureus. Description: Antimicrobial activity against Staphylococcus aureus CB809 harboring rpoB H481Y and parC S80F mutant genes by broth microdilution method.
Assay [9] concerns Staphylococcus aureus. The assay can be described thus: Antimicrobial activity against Staphylococcus aureus CB370 harboring rifampin-resistant rpoB H481Y mutant gene by broth microdilution method. Type of assay: functional. The procedure, abridged:
as §1

Assay [10] has as its system Staphylococcus aureus. Description: Antimicrobial activity against Staphylococcus aureus CB190 by broth microdilution method. Type of assay: functional.
Assay [11] has as its system Staphylococcus aureus. The assay can be described thus: Activity at Staphylococcus aureus wild-type DNA topoisomerase 4 subunit ParC. The method, boiled down: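 Recombinant S. aureus topoisomerase IV (wild-type ParC with ParE; specific activity 25 to 30 U per μg). Stopped with SDS/proteinase K. Linear DNA quantified on gel; CC50 is the mean of two or more assays.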

Assay [12] relates to Staphylococcus aureus. Description: Antimicrobial activity against Staphylococcus aureus CB808 harboring quinolone-resistant parC S80F mutant gene by broth microdilution method. Type of assay: functional. The method, boiled down: as §1

For orientation: MIC means the lowest concentration that inhibits growth of the organism. Read a high MIC as weaker potency. `COc1c(N2CCNC(C)C2)c(F)cc2c(=O)c(C(=O)O)cn(C3CC3)c12` (centres undefined) [GATIFLOXACIN]: the MIC worked out at 0.12 µg/mL (≈ 0.32 µM) in assay [1]; 8 µg/mL (≈ 21.3 µM) in assay [2]; 8 µg/mL (≈ 21.3 µM) in assay [5]; 0.12 µg/mL (≈ 0.32 µM) in assay [7]; 0.25 µg/mL (≈ 0.666 µM) in assay [8]; 0.06 µg/mL (≈ 0.16 µM) in assay [9]. Moreover, the MIC in assay [10] worked out at 0.06 µg/mL (≈ 0.16 µM); in [12], 0.25 µg/mL (≈ 0.666 µM). The CC50 in assay [3] turned out to be 18 µM; in assay [4], 13 µM; in [6] it was 700 nM; in [11] it was 220 nM.
As to `Cc1c(N2CC[C@@H](N)C2)c(F)cn2c(=O)c(C(=O)O)cc(C3CC3)c12`, the MIC in assay [1] turned out to be 0.03 µg/mL (≈ 0.0869 µM); in assay [2], 0.25 µg/mL (≈ 0.724 µM); in [5], 0.5 µg/mL (≈ 1.45 µM); in assay [7], 0.03 µg/mL (≈ 0.0869 µM); in assay [8], 0.03 µg/mL (≈ 0.0869 µM); in assay [9], 0.015 µg/mL (≈ 0.0434 µM). Also, the MIC was found to be 0.015 µg/mL (≈ 0.0434 µM) in assay [10] and 0.03 µg/mL (≈ 0.0869 µM) in [12]. Further, the CC50 in assay [3] came to 0.9 µM; in assay [4] it was 1.1 µM; in assay [6] it was 90 nM; in assay [11] it was 60 nM.
